Variants at the floor of the assay were thinned out.
B1: tRNA (parent)
chain: GUUCCGUUGGCGUAAUGGUAACGCGUCUCCCUCCUAAGGAGAAGACUGCGGGUUCGAGUCCCGUACGGAACG

Variants of: B1
Experiment: yeast fitness relative to wild type (ratio to wild type); higher = fitter; tRNA-Arg(CCU), competitive growth, 37 C, YPD
In short: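 Variants of the tRNA-Arg(CCU) gene were chemically synthesised with a 3% per-site mutation rate across 69 sites and placed at the native genomic locus in Saccharomyces cerevisiae. Six parallel replicates of the pooled strains were competed in YPD at 37°C for 24 hours, and gene amplicons from the start and end populations were read by 100-nucleotide paired-end sequencing. Darwinian fitness relative to wild type was derived from changes in genotype frequencies. Genotypes required ≥ 100 starting reads, and estimates < 0.5 were set to 0.5.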

Row | Variant | yeast fitness
1 | GUUCCGUUGGCGUGAUGGUAACGGGUCUCCUUCCUAAGGAGAAGACCGCGGGUUAGAGUCCCGUACGGAACG | ≤ 0.5
2 | GUUCCGUUGGCGUGAUGGUAACGCGUCUUCCUCCUAAGGAGAAGACUGCGGGUUCGCGUCCCGUACGGAACG | ≤ 0.5
3 | GUUCCGUUGGCGUGAUGGUAACGCGUGUCCCUCGUAUGGAGAAGACUGCGGGUUCGAGUCGCGUACGGAACG | ≤ 0.5
4 | GUUCCGUUGGCGUGAUGGUAACGCGUCUCGCUCCUAAGGAGAAGACUGCGGGUUCGGGUCCCGUACGGAACG | ≤ 0.5
5 | GUUCCGUUGGCGUGAUGGUAACGCGUCUCCUUCCUAAGGAGUAGACUGCGGGUUCGAGUCCCGUACGGUACG | 0.544
6 | GUUCCGUUGGCGUGAUGGUAACGCGUUUCCCUCCUAAGGAGAAGACUGCGGGUUAGAGUCCCGUACGGAACG | 0.56
7 | GUUCCGUUGGCGUGAUGGUAACGCGUGUCCCUCGUAUGGAGAAGACUGCGGGUUCGAGUCCUGUACGGAACG | ≤ 0.5
8 | GUUCCGUUGGCGUGAUGGUAACGCGUGUCCCUCCUAGGGAGAAGACUGCGGGUUCGAGGCCCGUACGGAACG | ≤ 0.5
9 | GUUCCGUUGGCGUGAUGGUAACGUGUCUCCCUCCUAAGGAGAAGACUGCGGGUUCGAGUCCCGUACGGAACG | 0.784
10 | GUUCCGUUGGCGUGAUGGUAACGUGUCUCCCUCCUAAGGAGAAGCCUGCGUGUUCGAGCCCCGUACGGAACG | ≤ 0.5
11 | GUUCCGUUGGCGUGAUGGUAACGUGUCUCCCUCCUAAGGAGAAGACUGCGGGUUCGAGUCCCCUACGGAACG | ≤ 0.5
12 | GUUCCGUUGGCGUGAUGGUAACGCGUCUCCGUCCUAAGGAGAAGGCUGCGGGUUCUAGUCCCGUACGGAACG | ≤ 0.5
13 | GUUCCGUUGGCGUGAUGGUAACGCGUAUCCCUCCUAAGGAGAAGACUGCGGGUGCGAGUCCCGUACGCAACG | ≤ 0.5
14 | GUUCCGUUGGCGUGAUGGUAACGCGUAUCCCUCCUAAGGAGAAGACUGCGGGUUCGAGUCCCGUACGGAACG | 0.916
15 | GUUCCGUUGGCGUGAUGGUAACGCGUUUCCCUCCUAAGGAGAAGACUGCGGGUUCGAGUCCCGUACGGAACG | 0.974
16 | GUUCCGUUGGCGUGAUGGUAACGCGUCUGCCUCCUAGGGAGAAGACUGCGGGUUCGAGUCCCGUACGGAACG | ≤ 0.5
17 | GUUCCGUUGGCGUGAUGGUAACGUGUCUCCCUCCUAAGGAGAAGACUGCGGGUUCGAGUCCCGUCCGGAACG | 0.542
18 | GUUCCGUUGGCGUGAUGGUAACGCGUCUGCUUCCUAAGGAGAAGACUGCGGGUUUGAGUCCCGUACGGCACG | ≤ 0.5
19 | GUUCCGUUGGCGUGAUGGUAACGCGUCUGCCUCCUAAGGAGAAGACGGCGGGUUCGAAUCCCGUACGGAACG | ≤ 0.5

Row | Variant | yeast fitness
20 | GUUCCGUUGGCGUGAUGGUAACGCGUCUCCGUCCUAAGGAGAAGACUGCGGGUGCGCGUCCUGUACGGAACG | ≤ 0.5
21 | GUUCCGUUGGCGUGAUGGUAACGUGUCUCCCUCCUAAGGAGCAGACUGCAGGUUCGAGUCCCGUACGGAACG | ≤ 0.5
22 | GUUCCGUUGGCGUGAUGGUAACGGGUCUCCCUCCUAAGGAGCAGACUGCGGGUUCGAGUCCCGUACGGAACG | 0.512
23 | GUUCCGUUGGCGUGAUGGUAACGCGUCUCUCUCCUAAGGAGAAGAUUGCAGGUUCGAGUCCCGUACGGAACG | 0.602
24 | GUUCCGUUGGCGUGAUGGUAACGCGUCUCACUCCUAAGGAGAAGGCUGCGGGUUCGAGUGCCGUACGGAACG | 0.668
25 | GUUCCGUUGGCGUGAUGGUAACGCGUCUCCGUCCUAUGGAGAAGACUGCGGGUUCGAGUCCCGUACGGAACG | 0.533
26 | GUUCCGUUGGCGUGAUGGUAACGCGUCUCCGUCCUAAGGAGAAGACUGCGGGUUCGAAUCCCGUACGGAACG | ≤ 0.5
27 | GUUCCGUUGGCGUGAUGGUAACGCGUCUACCUCCUAAGGAGAAGACUGCGGGUUCGAGUCCCGUACGGAACG | 0.581
28 | GUUCCGUUGGCGUGAUGGUAACGCGUGUCCCUCGUAUGGAGAAGACUGCGGGUUCGAGUCCCGAACGGACCG | 0.522
29 | GUUCCGUUGGCGUGAUGGUAACGCGUCUCCAUCCUAAGGAGAAGACCGCGGGUUCGAGUCCCGUACGGAUCG | ≤ 0.5
30 | GUUCCGUUGGCGUGAUGGUAACGCGUCUCCCUACUAAGGAGAAGACUGCGGGUUCGAGUCCCGUACGGAACG | 0.516
31 | GUUCCGUUGGCGUGAUGGUAACGCGUCUCCCUGCUAAGGAGAAGACUGCGGGUUCGAGUCCCGUACGGAACG | ≤ 0.5
32 | GUUCCGUUGGCGUGAUGGUAACGCGUCUCCCUUCUAAGGAGAAGACUGCGGGUUCGAGUCCCGUACGGAACG | 0.616
33 | GUUCCGUUGGCGUGAUGGUAACGCGUCUCCUUCCUAAGGAGAAGACUGCGGGUUAGAGUCCCGUACAGAGCG | ≤ 0.5
34 | GUUCCGUUGGCGUGAUGGUAACGCGUCUCCAUCCUAAGGAGAAGACUGCGGGUUCGAGUCCCGUACGGAACG | 0.752
35 | GUUCCGUUGGCGUGAUGGUAACGCGUCUCCUUCCUAAGGAGAAGACUGCGGGUUCGAGUCCCGUACGGAACG | 0.932
36 | GUUCCGUUGGCGUGAUGGUAACGCGUCUUCCUCCUAAGGAGAAGACUGCGGGUUCGAGUCCUGUACGGAUCG | 0.536
37 | GUUCCGUUGGCGUGAUGGUAACGCGUCUCCGUUCUAACGAGAAGACUGCGGGUUCGACUCCCGUACUGAACG | ≤ 0.5
38 | GUUCCGUUGGCGUGAUGGUAACGCGUCUCACUCAUAAGGAGACGACUGCGGGUUCGAGUCCUAUACGGAACG | ≤ 0.5
